The source of these data is the array DNA melting data of Ke et al. (doi:10.1101/2024.01.08.574731).

The nature of series [1]: folding enthalpy; higher = less favourable; fluorescence melt of hairpins on a sequencing array, two-state fit. The note with it: sodium 0.088 M. Summed up:
(§1)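 To match UV melts, fitted temperatures were raised by 9.35 °C. These fits were bootstrapped two-state models that gave melting temperature and folding enthalpy, combined by inverse variance over four replicates. The input was normalised Cy3 fluorescence of library hairpins with annealed Cy3 and quencher oligos on a sequenced MiSeq flow cell, imaged in 50 mM Na-HEPES pH 8.0, 25 mM NaCl in 2.5 °C steps up to 60 °C.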

The nature of series [2]: melting temperature; fluorescence melt of hairpins on a sequencing array, two-state fit, raised by 9.35 °C to match UV melts. The note with it: sodium 0.088 M. A digest of the protocol: as §1

GATGTAGGAAACTATATC (((.(((....))).))): in series [1], the folding enthalpy was -28.5 kcal/mol. Moreover, the Tm in series [2] is 33.1 °C.
Regarding GATGTCCCGAAAGGGATC (((..(((....)))))), the folding enthalpy in series [1] is -9.1 kcal/mol. In addition, in series [2], the Tm stood at 33.6 °C.
In the case of GATGTCCGAAAGGAATC (((.(((....)))))), in series [1], the folding enthalpy was -13.5 kcal/mol. Further, the Tm in series [2] is 31.5 °C.
For GATGTCGGAAACGACGTC ((.((((....)))).)), the folding enthalpy in series [1] is -31.3 kcal/mol. In series [2], the Tm turned out to be 54.1 °C.
In the case of GATGTCGGAAACGATATC (((.(((....))).))), the folding enthalpy in series [1] is -48.3 kcal/mol. The Tm in series [2] is 46.6 °C.
Taken in the same sequence, the figures for GATGTCGGAAACGATGTC ((..(((....)))..)) were -32.6 kcal/mol and 39.9 °C.
As for GATGTGCGAAAGCAAATC (((.(((....))).))), the folding enthalpy in series [1] is -23.3 kcal/mol. The Tm in series [2] is 46.6 °C.
GATGTGCGAAAGCATATC (((.(((....))).))): the folding enthalpy in series [1] was -32.6 kcal/mol. Also, the Tm in series [2] was determined as 54.2 °C.
In the same order, the values of GATGTGGGAAACCATATC (((.(((....))).))) are -41.5 kcal/mol and 43.2 °C.
On to GATTAAGGAAACTTAATC (((((((....))))))), for which, in series [1], the folding enthalpy is -31.3 kcal/mol. Besides, the Tm in series [2] turned out to be 45.5 °C.
In the same order, the values of GATTACGAAAGTAATATC ((((((....)))..))) are -22.1 kcal/mol and 38.6 °C.
Taken in the same sequence, the figures for GATTACGAAAGTACATC ((((((....))).))) were -17.7 kcal/mol and 31.1 °C.
In the case of GATTAGGGAAACCTAATC (((((((....))))))), the folding enthalpy in series [1] is -45.1 kcal/mol. In series [2], the Tm came out at 50.3 °C.
As for GATTATGGAAACATGATC (((.(((....))).))), the folding enthalpy in series [1] is -32.8 kcal/mol. Moreover, the Tm in series [2] amounted to 35.5 °C.
In the same order, the values of GATTCACGAAAGTGATC (((.(((....)))))) are -13.4 kcal/mol and 42.3 °C.
In the same order, the values of GATTCAGAAATGAATC ((((((....)))))) are -25.8 kcal/mol and 46.7 °C.
Turning to GATTCAGGAAACTGAACC (.(((((....))))).), the folding enthalpy in series [1] was -17.4 kcal/mol. The Tm in series [2] amounted to 31.4 °C.
For the sequence GATTCCCGAAAGGGCATC (((.(((....))).))), in series [1], the folding enthalpy is -20.8 kcal/mol. The Tm in series [2] was found to be 41.5 °C.
As to GATTCCGAAAGGAAATC ((((((....))).))), the folding enthalpy in series [1] is -21.4 kcal/mol. Also, in series [2], the Tm is 41.5 °C.
In the same order, the values of GATTCCGAAAGGAAGATC ((((((....)))..))) are -22.3 kcal/mol and 45.4 °C.
As to GATTCCGAAAGGAATC ((((((....)))))), the folding enthalpy in series [1] was -35.7 kcal/mol. Moreover, the Tm in series [2] amounted to 64.9 °C.
Taken in the same sequence, the figures for GATTCCGAAAGGACAATC ((((((....)))..))) were -13.8 kcal/mol and 25.6 °C.
Taken in the same sequence, the figures for GATTCCGAAAGGAGGATC ((((((....)))..))) were -11.2 kcal/mol and 30.4 °C.
In the case of GATTCCGAAAGGATGATC ((((((....)))..))), the folding enthalpy in series [1] was -21.8 kcal/mol. In series [2], the Tm was 31.8 °C.
Taken in the same sequence, the figures for GATTCGGGAAACCGAATC (((((((....))))))) were -47.5 kcal/mol and 60.4 °C.
In the same order, the values of GATTCGGGAAACCGGATC (((.(((....))).))) are -39.6 kcal/mol and 49.3 °C.
Consider GATTCGGGAAACTGAATC (((((.(....).))))), for which the folding enthalpy in series [1] was -40.8 kcal/mol. The Tm in series [2] was determined as 45 °C.
Turning to GATTGACGAAAGTCTATC (((.(((....))).))), the folding enthalpy in series [1] is -26.2 kcal/mol. Besides, the Tm in series [2] stood at 46.1 °C.
With GATTGAGGAAACTCAGTC ((.((((....)))).)), the folding enthalpy in series [1] was -26.8 kcal/mol. In addition, the Tm in series [2] turned out to be 36.6 °C.
Take GATTGCGAAAGCAATATC ((((((....)))..))): the folding enthalpy in series [1] was -13.1 kcal/mol. For the same sequence, the Tm in series [2] was found to be 50.1 °C.
As to GATTGCGAAAGCACATC ((((((....))).))), in series [1], the folding enthalpy was -19.3 kcal/mol. Besides, the Tm in series [2] turned out to be 40.1 °C.
With GATTGCGAAAGCAGAATC ((((((....)))..))), the folding enthalpy in series [1] is -13.8 kcal/mol. Also, in series [2], the Tm was 35.4 °C.
With GATTGCGGAAACGCAACC (.(((((....))))).), in series [1], the folding enthalpy was -12.2 kcal/mol. The Tm in series [2] is 45.5 °C.
GATTGGCGAAAGCCATC (((.(((....)))))): the folding enthalpy in series [1] was -9.48 kcal/mol. Also, the Tm in series [2] is 41.3 °C.
GATTGGGGAAACCCAACC (.(((((....))))).): the folding enthalpy in series [1] was -14.5 kcal/mol. Further, the Tm in series [2] came out at 36.7 °C.
Turning to GATTGGGGAAACCCAATC (((((((....))))))), the folding enthalpy in series [1] is -41 kcal/mol. Further, the Tm in series [2] amounted to 61 °C.
On to GATTGTGGAAACATAATC ((((.((....)).)))), for which the folding enthalpy in series [1] is -27.3 kcal/mol. Also, the Tm in series [2] is 36.1 °C.
For GATTGTGGAAACATGATC (((..((....))..))), the folding enthalpy in series [1] was -18 kcal/mol. The Tm in series [2] stood at 31.2 °C.
GATTTAGCGAAAGCTATC (((..(((....)))))): the folding enthalpy in series [1] is -10.5 kcal/mol. Also, the Tm in series [2] was found to be 29.1 °C.
As for GATTTAGGAAACTGAATC ((((.((....)).)))), the folding enthalpy in series [1] is -26.4 kcal/mol. Moreover, the Tm in series [2] was 33.1 °C.
For GATTTCGGAAACGGAATC ((((.((....)).)))), the folding enthalpy in series [1] was -38.9 kcal/mol. In series [2], the Tm was 45 °C.
Consider GATTTTACGAAAGTAATC (((..(((....)))))), for which the folding enthalpy in series [1] was -13.6 kcal/mol. Besides, in series [2], the Tm came out at 26.3 °C.
On to GCAAAACGAAAGTTATGC (((.(((....))).))), for which the folding enthalpy in series [1] was -28.9 kcal/mol. For the same sequence, in series [2], the Tm was determined as 45.8 °C.
As to GCAAAACGAAAGTTGTGC (((.(((....))).))), the folding enthalpy in series [1] is -34.2 kcal/mol. Further, in series [2], the Tm amounted to 49.1 °C.
Taken in the same sequence, the figures for GCAAACCCGAAAGGGTGC (((..(((....)))))) were -17.5 kcal/mol and 51.7 °C.
In the same order, the values of GCAAACCGAAAGGTGTGC (((.(((....))).))) are -37.6 kcal/mol and 57.3 °C.
For GCAAACGAAAGTTCATGC ((((((....)))..))), the folding enthalpy in series [1] was -11.2 kcal/mol. Also, in series [2], the Tm was 26 °C.
For GCAAACGAAAGTTCTGC ((((((....))).))), the folding enthalpy in series [1] was -20.5 kcal/mol. Also, the Tm in series [2] is 37.2 °C.
As to GCAAACGAAAGTTGCTGC ((((((....)))..))), in series [1], the folding enthalpy was -22.2 kcal/mol. The Tm in series [2] came out at 54.1 °C.
GCAAACGAAAGTTGGTGC ((((((....)))..))): in series [1], the folding enthalpy is -22.5 kcal/mol. Also, the Tm in series [2] came out at 36.7 °C.
With GCAAACGAAAGTTGTTGC ((((((....)))..))), the folding enthalpy in series [1] was -22.5 kcal/mol. The Tm in series [2] amounted to 32.9 °C.
In the case of GCAAACGAAAGTTTCTGC ((((((....)))..))), the folding enthalpy in series [1] is -14.9 kcal/mol. The Tm in series [2] came out at 33.8 °C.
In the same order, the values of GCAAACGAAAGTTTGTGC ((((((....)))..))) are -25.2 kcal/mol and 52.8 °C.
On to GCAAACGAAAGTTTTTGC ((((((....)))..))), for which the folding enthalpy in series [1] was -16.1 kcal/mol. Also, the Tm in series [2] was 35.2 °C.
Taken in the same sequence, the figures for GCAAACGGAAACATTTGC (((((.(....).))))) were -28.2 kcal/mol and 36.7 °C.
